Measured values pooled from the literature.
Protocols differ between the studies behind these lines.
Matrix: plasma

| SMILES | host | route | dose | setting | measurement | value |
| --- | --- | --- | --- | --- | --- | --- |
| [2H]C([2H])([2H])NC(=O)c1cc(Oc2ccc(NC(=O)Nc3ccc(Cl)c(C(F)(F)F)c3)cc2)ccn1 | rat | oral | 40 mg/kg | single dose | CL/F | 2.67 mL/min/kg |
| CCOc1c([C@H](C)n2nc(C)c3c(N)ncnc32)cc(Cl)c(F)c1[C@@H]1CNC(=O)C1 | male Sprague-Dawley rat | oral | 2 mg/kg | single dose | CL/F | 10.3 mL/min/kg |
| C[C@H]1Oc2cc(cnc2N)-c2c(nn(C)c2C#N)CN(C)C(=O)c2ccc(F)cc21 | male Sprague-Dawley rat | oral | 10 mg/kg | single dose | CL/F | 66.7 mL/min/kg |
| Cc1cc(S(=O)(=O)N[C@]2(C)C[C@H](N3CCN(CC4CCN(c5ccc6c(c5F)n(C)c(=O)n6C5CCC(=O)NC5=O)CC4)CC3)C2)ccc1Nc1ncc(C(F)(F)F)c(N2CCC[C@](C)(O)C2)n1 (some centres unmarked) | rat | intravenous | 2 mg/kg | – | clearance | 145 mL/min/kg |
| CC(=O)O[C@@H]1CC[C@@]2(C)[C@@H](CC[C@]3(C)[C@@H]2C(=O)C=C2[C@@H]4[C@@H](C)[C@H](C)CC[C@]4(C)CC[C@]23C)[C@@]1(C)C(=O)O | female Wistar rat | oral | 1 mg/kg | single dose | CL/F | 0.332 mL/min/kg |
| C1=C/COCc2cc(ccc2OCCN2CCCC2)Nc2nccc(n2)-c2cccc(c2)COC/1 | rat | oral | 36 mg/kg | – | CL/F | 11700 mL/h |
| CC[C@H](C)[C@H](NC(=O)[C@@H]1CCCN1C(=O)CNC(=O)[C@H](Cc1ccccc1)NC(=O)[C@H](CC(N)=O)NC(=O)[C@H](CC(N)=O)NC(=O)[C@H](CO)NC(=O)[C@H](CO)NC(=O)[C@H](Cc1c[nH]cn1)NC(=O)[C@H](CCCNC(=N)N)NC(=O)[C@H](CC(C)C)NC(=O)[C@H](Cc1ccccc1)NC(=O)[C@H](CCC(=O)O)NC(=O)[C@H](C)NC(=O)[C@H](CC(C)C)NC(=O)[C@H](CCCNC(=N)N)NC(=O)[C@H](CCC(N)=O)NC(=O)[C@@H](NC(=O)[C@H](C)NC(=O)[C@@H]1CSSC[C@H](NC(=O)[C@H](CCCCN)NC(=O)CC[C@H](NC(=O)CCCCCCCCCCCCCCCCCCC(=O)O)C(=O)O)C(=O)N[C@@H](CC(N)=O)C(=O)N[C@@H]([C@@H](C)O)C(=O)N[C@@H](C)C(=O)N[C@@H]([C@@H](C)O)C(=O)N1)[C@@H](C)O)C(=O)N[C@@H](CC(C)C)C(=O)N1CCC[C@H]1C(=O)N1CCC[C@H]1C(=O)N[C@H](C(=O)N[C@@H](CC(N)=O)C(=O)N[C@H](C(=O)NCC(=O)N[C@@H](CO)C(=O)N[C@@H](CC(N)=O)C(=O)N[C@H](C(=O)N1CCC[C@H]1C(N)=O)[C@@H](C)O)C(C)C)[C@@H](C)O | male Sprague-Dawley rat | subcutaneous | 30 nmol/kg | single dose | CL/F | 0.112 mL/min/kg |
| CNS(=O)(=O)c1ccc(Nc2ncc(C(F)(F)F)c([C@H]3CC[C@@](C)(O)CC3)n2)c(C)c1 | rat | intravenous | 2 mg/kg | – | clearance | 7 mL/min/kg |
| CCN(CC)Cc1ccc2cc(COC(=O)Nc3ccc(C(=O)NO)cc3)ccc2c1 | male Sprague-Dawley rat | oral | 10 mg/kg | – | CL/F | 20.2 mL/min/kg |
| Cc1cc(S(=O)(=O)N[C@H]2CC[C@H](CN3CCN(c4cccc(NC5CCC(=O)NC5=O)c4)CC3)CC2)ccc1Nc1ncc(C(F)(F)F)c(N2CCC[C@](C)(O)C2)n1 (some centres unmarked) | rat | intravenous | 2 mg/kg | – | clearance | 43 mL/min/kg |
| CNC(=O)c1cc(Oc2ccc(NC(=O)Nc3ccc(Cl)c(C(F)(F)F)c3)cc2)ccn1 | male Sprague-Dawley rat | oral | 100 mg/kg | single dose | CL/F | 96.7 mL/min/kg |
| CNS(=O)(=O)c1ccc(Nc2ncc(C(F)(F)F)c(N3CCC[C@](C)(O)C3)n2)c(C)c1 | rat | intravenous | 2 mg/kg | – | clearance | 31 mL/min/kg |
| Cc1nc(Nc2ncc(C(=O)Nc3c(C)cccc3Cl)s2)cc(N2CC[C@H](O)C2)n1 | male Sprague-Dawley rat | intravenous | 1 mg/kg | – | clearance | 6.83 mL/min/kg |
| C=CC(=O)N1CCC([C@@H]2CCNc3c(C(N)=O)c(-c4ccc(Oc5ccccc5)cc4)nn32)CC1 | Sprague-Dawley rat | oral | 16 mg/kg | – | CL/F | 224 mL/min/kg |
| Cc1cc(S(=O)(=O)NC2CC(N3CCN(CC4CCN(c5cccc6c5n(C)c(=O)n6C5CCC(=O)NC5=O)CC4)CC3)C2)ccc1Nc1ncc(C(F)(F)F)c(N2CCC[C@](C)(O)C2)n1 (some centres unmarked) | rat | intravenous | 2 mg/kg | – | clearance | 37 mL/min/kg |
| CC[C@@H]([C@H](C)O)n1ncn(-c2ccc(N3CCN(c4ccc(OC[C@@H]5CO[C@@](Cn6cncn6)(c6ccc(F)cc6F)C5)cc4)CC3)cc2)c1=O | Sprague-Dawley rat | oral | 40 mg/kg | – | CL/F | 79 mL/min/kg |
| Cc1nc(Nc2ncc(C(=O)Nc3c(C)cccc3Cl)s2)cc(N2CC[C@@H](N)C2)n1 | male Sprague-Dawley rat | intravenous | 1 mg/kg | – | clearance | 135 mL/min/kg |
